The source of these data is ChEMBL document CHEMBL1156177, “Conjugates of plumbagin and phenyl-2-amino-1-thioglucoside inhibit MshB, a deacetylase involved in the biosynthesis of mycothiol” (Bioorg Med Chem, 2010).

The target of series [1] is T1, 1D-myo-inositol 2-acetamido-2-deoxy-alpha-D-glucopyranoside deacetylase (Mycobacterium tuberculosis) (UniProt P9WJN3).
T1 sequence (whole entry): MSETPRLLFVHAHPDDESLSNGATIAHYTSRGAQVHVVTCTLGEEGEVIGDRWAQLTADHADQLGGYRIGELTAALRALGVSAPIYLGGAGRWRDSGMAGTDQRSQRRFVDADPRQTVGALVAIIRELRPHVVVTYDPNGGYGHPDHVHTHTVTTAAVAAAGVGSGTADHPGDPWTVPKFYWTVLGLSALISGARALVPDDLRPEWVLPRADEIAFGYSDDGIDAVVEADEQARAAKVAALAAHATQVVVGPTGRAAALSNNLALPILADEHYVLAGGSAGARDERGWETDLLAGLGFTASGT
The series is described as follows: Inhibition of Mycobacterium tuberculosis MshB expressed in Escherichia coli BL21 at 500 uM after 10 mins by HPLC analysis. The essentials: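 Recombinant MshB (E. coli BL21(DE3) pLysS, purified) assayed with GlcNAc-Ins and inhibitor, each at 500 μM, in 40 μl with 1.0 μmol Na-Hepes pH 7.5, 1.0 μmol NaCl, 3.26 μg MshB; 10 min at 37 °C; stopped with acetonitrile/TFA, 60 °C 10 min; GlcN-Ins measured by C-18 hplc as AccQ-Fluor derivative; percent inhibition.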

Series [2] has as its system Mycolicibacterium smegmatis. In words: Inhibition of Mycobacterium smegmatis Mca at 250 uM after 10 mins by HPLC analysis. The method in brief:
(§1)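 Native Mca purified from M. smegmatis by (NH4)2SO4 cut (15–50%), DEAE, hydroxyapatite and size-exclusion HPLC. 8.0 nmol of the bimane substrate MSmB and 8.0 nmol inhibitor (250 µM each) in Na-Hepes pH 7.5 with NaCl, 40 µl final volume, run 10 min at 37 °C. Stopped with acetonitrile/TFA and 60 °C for 10 min. Product read by C-18 HPLC with fluorescence detection (ex 396/em 482 nm).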

The target in series [3] is T2, 1D-myo-inositol 2-acetamido-2-deoxy-alpha-D-glucopyranoside deacetylase (Mycobacterium tuberculosis, UniProt P9WJN3).
T2 sequence (P9WJN3 whole entry): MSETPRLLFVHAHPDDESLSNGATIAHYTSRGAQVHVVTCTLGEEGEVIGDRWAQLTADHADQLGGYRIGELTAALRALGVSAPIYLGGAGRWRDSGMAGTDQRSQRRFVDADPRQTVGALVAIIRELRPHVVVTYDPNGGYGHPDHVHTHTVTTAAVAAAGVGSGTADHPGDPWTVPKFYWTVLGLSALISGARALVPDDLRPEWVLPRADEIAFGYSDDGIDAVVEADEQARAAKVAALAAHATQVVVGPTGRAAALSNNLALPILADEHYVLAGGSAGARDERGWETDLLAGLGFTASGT
In words: Inhibition of Mycobacterium tuberculosis MshB expressed in Escherichia coli BL21 after 10 mins by HPLC analysis.

The target in series [4] is T1, 1D-myo-inositol 2-acetamido-2-deoxy-alpha-D-glucopyranoside deacetylase (Mycobacterium tuberculosis). The series is described as follows: Activity at Mycobacterium tuberculosis MshB expressed in Escherichia coli BL21 at 250 uM assessed per mg of protein by HPLC analysis. The essentials: (§2)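 Recombinant MshB from E. coli BL21(DE3) pLysS (IPTG 0.4 mM, 18 °C) purified by DEAE, Zn-IMAC and gel filtration. Substrates (GlcNAc glycosides, 250 μM for single-point comparison) incubated with 8.15 μg MshB, 1 μmol NaCl, 1 μmol Hepes pH 7.5 in 40 μl, 10 min, 37 °C; product quantified by C-18 hplc (UV for phenyl aglycons, dansylated for cyclohexyl) against complete-cleavage calibration curves.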

Series [5] shares this target. The series is described as follows: Ratio of Kcat to Km for Mycobacterium tuberculosis MshB. The essentials:
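GlcNAc-Ins varied 50–2000 μM with 3.26 μg purified recombinant MshB, 1.0 μmol Na-Hepes pH 7.5, 1.0 μmol NaCl in 40 μl, 10 min at 37 °C; GlcN-Ins quantified by hplc as AccQ-Fluor derivative.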

For series [6], the system named is Mycolicibacterium smegmatis. The series is described as follows: Activity at Mycobacterium smegmatis Mca by HPLC analysis. The method in brief:
as §1

Substrate in series [7]: CC(=O)N[C@@H]1[C@@H](O)[C@H](O)[C@@H](CO)O[C@@H]1Sc1ccccc1
In words: (§3) Activity at Mycobacterium tuberculosis MshB expressed in Escherichia coli BL21 by HPLC analysis. The essentials: as §2

Substrate in series [8]: CC(=O)N[C@H]1[C@@H](O[C@@H]2[C@H](O)[C@H](O)[C@@H](O)[C@H](O)[C@H]2O)O[C@H](CO)[C@@H](O)[C@@H]1O
Described as §3. The essentials:
as §2

Substrate in series [9]: CC(=O)N[C@@H]1[C@@H](O)[C@H](O)[C@@H](CO)O[C@@H]1Sc1ccccc1
The series is described as follows: (§4) Activity at Mycobacterium tuberculosis MshB expressed in Escherichia coli BL21 assessed per mg of protein by HPLC analysis. The method in brief:
as §2

Substrate in series [10]: CC(=O)N[C@H]1[C@@H](O[C@@H]2[C@H](O)[C@H](O)[C@@H](O)[C@H](O)[C@H]2O)O[C@H](CO)[C@@H](O)[C@@H]1O
Described as §4. The method in brief:
as §2

As usually defined, the inhibition is the relative decrease from the control value, in per cent. A low value points to little suppression. As for `C=CC[C@H]1[C@H](OC2CCCCC2)O[C@H](CO)[C@@H](O)[C@@H]1O`, the inhibition in series [1] came to 0%; in series [2], 9.3%.
By Ki is commonly meant the dissociation constant of the complex between target and ligand, obtained from inhibition or displacement. High values mean weaker binding, low ones tighter binding. Turning to `CC1=C(CCC(=O)N[C@@H]2[C@@H](O)[C@H](O)[C@@H](CO)O[C@@H]2Sc2ccccc2)C(=O)c2c(O)cccc2C1=O`, the inhibition is 57.4% in series [1] and 28.8% in series [2]. This molecule also came in with a Ki in [3] of 167 µM.
Take `OC[C@H]1O[C@H](OC2CCCCC2)[C@@H]2CC(O)CO[C@H]2[C@@H]1O` (stereo partly drawn): the inhibition in series [1] was determined as 6.6%; in [2] it was 35%.
Regarding `CC(=O)N[C@H]1[C@@H](OC2CCCCC2)O[C@H](CO)[C@@H](O)[C@@H]1O`, the Activity in series [4] is 6.07 nmol/min/mg.
Regarding `CS(=O)(=O)N[C@@H]1[C@@H](O)[C@H](O)[C@@H](CO)O[C@@H]1SC1CCCCC1`, the inhibition in series [1] and in [2] was 0% in each case.
On to `CC(=N)N[C@@H]1[C@@H](O)[C@H](O)[C@@H](CO)O[C@@H]1SC1CCCCC1`, for which the inhibition in [1] amounted to 0%; in series [2], 6.8%.
With `N[C@@H]1[C@@H](O)[C@H](O)[C@@H](CO)O[C@@H]1Sc1ccccc1`, the inhibition in series [1] turned out to be 6.1%; in series [2], 17%.
For `CC(=O)N[C@@H]1[C@@H](O)[C@H](O)[C@@H](CO)O[C@H]1SCc1ccccc1`, the inhibition was determined as 13.3% in series [1] and 0% in [2].
Consider `O=C(Nc1ccccc1)N[C@@H]1[C@@H](O)[C@H](O)[C@@H](CO)O[C@@H]1SC1CCCCC1`, for which the values for the inhibition in [1] and in series [2] were 17% and 15%, respectively.
Consider `CC(=O)N[C@H]1[C@@H](O[C@@H]2[C@H](O)[C@H](O)[C@@H](O)[C@H](O)[C@H]2O)O[C@H](CO)[C@@H](O)[C@@H]1O`, for which, in series [5], the Ratio was 690 M⁻¹ s⁻¹. The Activity in [4] stood at 106 nmol/min/mg.
On to `CC(=O)C[C@H]1[C@@H](OC2CCCCC2)O[C@H](CO)[C@@H](O)[C@@H]1O`, for which the inhibition in [1] was 6.7%; in [2] it was 17.2%.
As to `CC(=O)N[C@@H]1[C@@H](O)[C@H](O)[C@@H](CO)O[C@@H]1Sc1ccc([N+](=O)[O-])cc1[N+](=O)[O-]`, the inhibition turned out to be 29.4% in series [1] and 0% in series [2].
With `C=CC[C@H]1[C@@H](OC2CCCCC2)O[C@H](CO)[C@@H](O)[C@@H]1O`, the results for the inhibition in series [1] and in series [2] were 0% and 73.8%, respectively.
`N[C@@H]1[C@@H](O)[C@H](O)[C@@H](CO)O[C@@H]1SC1CCCCC1`: the inhibition in series [1] came to 16.4%; in [2], 0%.
For `CC(O)C[C@H]1[C@@H](OC2CCCCC2)O[C@H](CO)[C@@H](O)[C@@H]1O` (stereo partly drawn) the same measures were 11.4% and 20.5%.
Consider `CCC[C@H]1[C@@H](OC2CCCCC2)O[C@H](CO)[C@@H](O)[C@@H]1O`, for which the inhibition in [1] amounted to 0%; in [2] it was 22%.
On to `CC1=C(CCCCCC(=O)N[C@@H]2[C@@H](O)[C@H](O)[C@@H](CO)O[C@@H]2Sc2ccccc2)C(=O)c2c(O)cccc2C1=O`, for which the inhibition in [1] was found to be 94.8%; in [2], 44.5%. The affinity in [3] corresponds to a Ki of 16.8 µM.
Take `O=C(CCl)N[C@@H]1[C@@H](O)[C@H](O)[C@@H](CO)O[C@@H]1SC1CCCCC1`: the inhibition in series [1] is 14.9%; in [2], 0%.
Regarding `CO[C@H]1OCC(S[C@H]2O[C@H](CO)[C@@H](O)[C@H](O)[C@H]2NC(C)=O)C[C@H]1O` (stereo partly drawn), the values for the inhibition in series [1] and in series [2] were 0% and 27%, respectively.
With `CC(=O)N[C@@H]1[C@@H](O)[C@H](O)[C@@H](CO)O[C@@H]1SC1CCCCC1`, the Activity in series [4] came out at 6.11 nmol/min/mg.
The term Km denotes the concentration of substrate that gives half-maximal velocity. `CC(=O)N[C@@H](CSSc1ccc2cc(O)ccc2c1)C(=O)NC1[C@@H](OC2[C@H](O)[C@H](O)C(O)[C@@H](O)[C@H]2O)O[C@H](CO)[C@@H](O)[C@@H]1O` (stereo partly drawn): in series [6], the Km came to 328 µM.
For the molecule `CC(=O)N[C@@H]1[C@@H](O)[C@H](O)[C@@H](CO)O[C@@H]1Sc1ccccc1`, the Ratio in series [5] stood at 69.4 M⁻¹ s⁻¹. The Activity in series [4] turned out to be 27 nmol/min/mg.
As for `OC[C@H]1O[C@H](OC2CCCCC2)[C@H](CC2CO2)[C@@H](O)[C@@H]1O` (stereo partly drawn), the inhibition in series [1] worked out at 19.7%; in [2], 19.4%.
For `CC1=C(CCCCC(=O)N[C@@H]2[C@@H](O)[C@H](O)[C@@H](CO)O[C@@H]2Sc2ccccc2)C(=O)c2c(O)cccc2C1=O`, the inhibition was determined as 81.4% in [1] and 23.2% in [2]. The same molecule gave a Ki in series [3] of 94 µM.
On to `CC(=O)N[C@@H]1[C@@H](O)[C@H](O)[C@@H](CO)O[C@H]1Sc1ccccc1`, for which the figures for the inhibition in series [1] and in series [2] were 15.1% and 0%, respectively.
For `CC1=C(CCCC(=O)N[C@@H]2[C@@H](O)[C@H](O)[C@@H](CO)O[C@@H]2Sc2ccccc2)C(=O)c2c(O)cccc2C1=O`, the results for the inhibition in series [1] and in series [2] were 81.6% and 37.8%, respectively.

B1: 1D-myo-inositol 2-acetamido-2-deoxy-alpha-D-glucopyranoside deacetylase (Mycobacterium tuberculosis), P9WJN3 (protein)
chain: MSETPRLLFVHAHPDDESLSNGATIAHYTSRGAQVHVVTCTLGEEGEVIGDRWAQLTADHADQLGGYRIGELTAALRALGVSAPIYLGGAGRWRDSGMAGTDQRSQRRFVDADPRQTVGALVAIIRELRPHVVVTYDPNGGYGHPDHVHTHTVTTAAVAAAGVGSGTADHPGDPWTVPKFYWTVLGLSALISGARALVPDDLRPEWVLPRADEIAFGYSDDGIDAVVEADEQARAAKVAALAAHATQVVVGPTGRAAALSNNLALPILADEHYVLAGGSAGARDERGWETDLLAGLGFTASGT
For orientation: kcat means the number of substrate molecules converted per active site and unit of time at saturation. One may read the Vmax as the top rate of the reaction or transport when substrate is in excess. Consider B1, for which the Km in series [7] came out at 1700 µM; in series [8], 348 µM. For the same molecule, the kcat turned out to be 0.12 s⁻¹ in [7] and 0.24 s⁻¹ in series [8]. Further, the maximum rate (Vmax) in [9] worked out at 214 nmol/min/mg; in series [10], 437 nmol/min/mg.
